Laboratory results reported in ChEMBL document CHEMBL4196138, “Antiproliferative Carvotacetones from Sphaeranthus africanus” (J Nat Prod, 2018).

What was measured:
HEK293 = experiment: Cytotoxicity against HEK293 cells after 72 hrs by XTT assay; type: cell-based; details: Homo sapiens, HEK293, 72 h
Procedure, shortened: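 HEK-293 cells in DMEM:Ham's F12 (1:1) with 2 mM L-glutamine, 10% FBS, and 1% penicillin/streptomycin at 37 °C in 5% CO2. 10 000 cells/well were treated 72 h with compounds from DMSO stocks (final DMSO 0.5%; vehicle controls). XTT plus electron coupling reagent was added and read photometrically. IC50 from a four-parameter logistic fit; mean ± SEM of six independent experiments.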

CCRF-CEM = experiment: Cytotoxicity against human CCRF-CEM cells after 72 hrs by XTT assay; type: functional, cell-based
Procedure, shortened: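 CCRF-CEM leukemia cells in RPMI 1640 with 2 mM L-glutamine, 10% FBS, and penicillin/streptomycin at 37 °C in 5% CO2. 10 000 cells/well were exposed 72 h to a concentration series (final DMSO 0.5%, vehicle control; vinblastine 0.01 μM as positive control). XTT was read photometrically after 4 h. Four-parameter logistic IC50; mean ± SEM, n = 6 independent experiments.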

MDA-MB-231 = experiment: Cytotoxicity against human MDA-MB-231 cells after 72 hrs by XTT assay; type: functional, cell-based; details: MDA-MB-231, 72 h
Procedure, shortened: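 MDA-MB-231 breast cancer cells kept in RPMI 1640 with 2 mM L-glutamine, 10% FBS, and penicillin/streptomycin at 37 °C in 5% CO2. 5000 cells/well were grown overnight, then exposed 72 h to compounds (final DMSO 0.5%, vehicle control; vinblastine 0.01 μM as positive control). Photometric XTT readout after 1.5 h. Four-parameter logistic IC50; six independent experiments, mean ± SEM.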

U-251 = experiment: Cytotoxicity against human U251 cells after 72 hrs by XTT assay; type: functional, cell-based; details: U-251, 72 h
Procedure, shortened: (§1)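 HCT-116 and U-251 cells grown in high-glucose DMEM with 4 mM L-glutamine, 10% FBS, and 1% penicillin/streptomycin at 37 °C in 5% CO2. 5000 cells/well were attached overnight, then treated 72 h (final DMSO 0.5%; vinblastine 0.01 μM as positive control). XTT was measured photometrically 1.5 h after addition. IC50 by four-parameter logistic fit; mean ± SEM of six independent experiments.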

HCT-116 = experiment: Cytotoxicity against human HCT116 cells after 72 hrs by XTT assay; type: functional, cell-based; details: HCT-116, 72 h; procedure, shortened: as §1

| Structure (SMILES) | IC50 (HEK293) [nM] | IC50 (CCRF-CEM) [nM] | IC50 (MDA-MB-231) [nM] | IC50 (U-251) [nM] | IC50 (HCT-116) [nM] |
| --- | --- | --- | --- | --- | --- |
| C/C=C(/C)C(=O)O[C@@H]1C=C(CO)C(=O)[C@@H](OC(=O)[C@](C)(O)[C@@H](C)Cl)[C@@H]1C(C)C | 2800 | 600 | 1500 | 2100 | 2900 |
| C/C=C(/C)C(=O)O[C@@H]1C(=O)C(CO)=C[C@@H](OC(=O)/C(C)=C/C)[C@H]1C(C)C | 3000 | 1300 | 2000 | 2100 | 2500 |
| C/C=C(/C)C(=O)O[C@@H]1C=C(CO)C(=O)[C@@H](O)[C@@H]1C(C)C | 5500 | 1500 | 6500 | 4300 | 9500 |
| C/C=C(/C)C(=O)O[C@@H]1C=C(CO)C(=O)[C@@H](OC(=O)[C@]2(C)O[C@@H]2C)[C@@H]1C(C)C | 3000 | 1200 | 2000 | 2900 | 2600 |
| CC[C@]1(O)C[C@@H]2CN(CCc3c([nH]c4ccccc34)[C@@](C(=O)OC)(c3cc4c(cc3OC)N(C)[C@H]3[C@@](O)(C(=O)OC)[C@H](OC(C)=O)[C@]5(CC)C=CCN6CC[C@]43[C@@H]65)C2)C1 [VINBLASTINE] | 27 |  |  |  | 8.7 |
| C/C=C(/C)C(=O)O[C@@H]1C(=O)C(CO)=C[C@@H](OC(=O)/C(C)=C\C)[C@H]1C(C)C | 2500 | 800 | 1800 | 3000 | 3900 |
